# Source: PubChem (several laboratories)
# Hits are enriched below; roughly 1.1% of the tested compounds scored in any of these assays.
# ERAP1 inh: human ERAP1 aminopeptidase inhibitors, primary screen, biochemical, single point, plate reader; recombinant ERAP1, Leu-AMC fluorescence, 60 min; Endoplasmic reticulum aminopeptidase 1 (Homo sapiens), Q9NZ08; 0.15% of 340,000 active; inhibition, % at 10.7 µM;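 active = mean replicate inhibition of at least 30%, or all replicates individually reaching that 30% level; inactive = mean below 30% and not every replicate reaching it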
# ERp5 inh: inhibitors of ERp5-driven insulin aggregation, primary screen, biochemical, turbidity, absorbance 650 nm, single point; Protein disulfide-isomerase A6 (Homo sapiens), Q15084; 90 min; inhibition, % at 9.99 µM; 0.05% of 350,000 active; AID 651711, 2012;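 active = mean replicate inhibition above about 25%, with every replicate also reaching it, limit read from the data, passing the limit was not always enough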
# Target sequence (Q15084 whole entry, looked up): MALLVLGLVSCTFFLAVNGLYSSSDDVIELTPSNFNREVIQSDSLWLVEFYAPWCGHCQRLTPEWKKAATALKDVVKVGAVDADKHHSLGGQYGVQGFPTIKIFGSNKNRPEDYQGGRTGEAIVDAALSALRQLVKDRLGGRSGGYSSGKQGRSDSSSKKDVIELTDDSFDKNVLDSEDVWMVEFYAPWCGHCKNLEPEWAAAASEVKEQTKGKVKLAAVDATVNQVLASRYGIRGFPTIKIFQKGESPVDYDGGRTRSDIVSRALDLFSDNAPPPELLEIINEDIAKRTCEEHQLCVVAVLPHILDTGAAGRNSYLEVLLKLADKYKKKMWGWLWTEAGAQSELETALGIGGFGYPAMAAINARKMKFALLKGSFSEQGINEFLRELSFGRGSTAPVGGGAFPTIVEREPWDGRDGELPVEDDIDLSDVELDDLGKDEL
# PDI inh: inhibitors of human PDI, primary screen, biochemical, turbidity, single point, plate reader | AID 588391, 2011 | 0.052% of 350,000 active | Protein disulfide-isomerase (Homo sapiens), P07237 | PDI insulin aggregation turbidity, A650, 90 min | inhibition, % at 10 µM;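 active = mean inhibition across replicates of 30% or more, whatever share of single replicates reach that level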
# CAL PDZ FP-1: CAL PDZ peptide-binding inhibitors, primary screen, biochemical, fluorescence polarization, Cer-tagged CAL PDZ, HTS; inhibition, % at 20 µM; purified CAL PDZ, TMR-peptide fluorescence polarization, 1 h; 0.02% of 330,000 active; AID 504414, 2011;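 active = highest replicate inhibition of at least 40%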
#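 material = purified tagged CAL PDZ domain construct (CerCALP) | compound dosing = 20 µM, one dose | times = 1 h at RT | measured by = fluorescence polarization from S- and P-plane intensities, G-factor corrected | read-out = inhibition from polarization loss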
# CAL PDZ FP-2: untagged CAL PDZ binding inhibitors, primary screen, biochemical, fluorescence polarization, HTS | purified CAL PDZ, TMR-peptide fluorescence polarization, 1 h | AID 602252, 2012 | 0.92% of 300,000 active | inhibition, % at 24.9 µM;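 active = mean inhibition of at least 30% with at least half of replicates also reaching 30%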
# Rin1 Abl inh: inhibitors of Rin1-Abl protein binding, primary screen, biochemical, TR-FRET; Tyrosine-protein kinase ABL1 (Homo sapiens) + Ras and Rab interactor 1 (Homo sapiens), …; inhibition, % at 7.35 µM; 0.4% of 360,000 active; AID 588664, 2011; in the data active = inhibition above about 5%, passing the limit was not always enough
# Rin1 Abl conf: Rin1-Abl binding inhibitor retest, confirmation, biochemical, TR-FRET. 49% of 1,300 active. AID 602124, 2011. shares compounds with Rin1 Abl inh. purified proteins. inhibition, % at 7.35 µM
# GFP quench: GFP fluorescence inhibitors and quenchers, artefact control for Rin1-Abl interaction inhibitor project, biochemical. inhibitors/quenchers counterscreen. inhibition, % at 6.75 µM. 8.5% of 1,300 active. shares compounds with Rin1 Abl inh. AID 602125, 2011;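 note: ABL1-eGFP fusion protein alone without its partner RIN1-SBP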
# GFP quench DR: GFP fluorescence inhibitors and quenchers, dose response, artefact control for Rin1-Abl interaction inhibitor project, biochemical; GFP fluorescence interference/quenching counterscreen; 230 tested, under 10 active; IC50, µM; shares compounds with Rin1 Abl inh; AID 602182, 2012; call rule not given here;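 note: ABL1-eGFP fusion protein alone without its RIN1 binding partner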
# A number is an active result; – = inactive; · = no result given. Cut-off read from the data, not from the text of the source, unless noted: active = inhibition above about 6.5%; inactive = the rest.
SMILES,ERAP1 inh,ERp5 inh,PDI inh,CAL PDZ FP-1,CAL PDZ FP-2,Rin1 Abl inh,Rin1 Abl conf,GFP quench,others
CCC(=O)Nc1ccc2c(c1)OC[C@@H](C)N(C(=O)Cc1ccccn1)C[C@H](C)[C@@H](OC)CN(C)C2=O,–,–,·,·,·,·,·,·,
COCC(=O)OC1CCn2c1nc1c2C(=O)C(C)=C(NC(C)=O)C1=O (centres undefined),–,–,–,–,–,18,16,–,
O=C(Cc1csc(N2CCOCC2)n1)N/N=C/c1ccc(O)c(O)c1O,–,–,–,–,–,30,28,9.0,
CC12CCC(=O)N1C(C(=O)Nc1nnc(SCc3ccccc3F)s1)CS2 (centres undefined),–,–,–,–,–,32,52,–,GFP quench DR=–
CN(C)C(=O)C[C@@H]1C[C@@H]2c3cc(NC(=O)Nc4ccccc4F)ccc3O[C@@H]2[C@@H](CO)O1,–,–,·,·,·,·,·,·,
Cc1ccc(Cl)cc1S(=O)(=O)N1CCC(C(=O)NC2CCN(Cc3ccccc3)CC2)CC1,–,–,–,–,–,15,–,–,
CN(CCc1ccccc1)C(=O)c1ccc(NC(=O)Cc2ccc(NC(=O)C3CCCN(C(=O)C4CCCCC4)C3)cc2)cc1 (centres undefined),·,–,–,–,–,–,·,·,
COc1ccc(OC)c(-c2csc(N(Cc3ccco3)C(=O)c3cccs3)n2)c1,·,·,–,–,–,–,·,·,
CCOC(=O)Nc1nnc(Cc2ccc(Cl)c(Cl)c2)s1,–,–,–,–,–,9.3,–,–,
C[C@H]1CCCCO[C@H](CN(C)C(=O)Nc2cccc3ccccc23)[C@@H](C)CN([C@@H](C)CO)C(=O)c2cc(NS(C)(=O)=O)ccc2O1,–,–,·,·,·,·,·,·,
COc1cccc(S(=O)(=O)N2C[C@H](O)COC[C@@H]3O[C@H](CC(=O)Nc4ccccc4)CC[C@H]32)c1,–,–,·,·,·,·,·,·,
C[C@@H]1CN([C@H](C)CO)C(=O)c2cc(NC(=O)CCC(F)(F)F)ccc2O[C@H]1CN(C)C(=O)NC1CCCCC1,·,–,·,·,·,·,·,·,
O=C(Nc1ccn(C2CCC(CO)O2)c(=O)n1)c1ccccc1 (centres undefined),–,–,·,·,·,65,56,–,
O=C1C(=Cc2ccco2)CCC1=Cc1ccco1,–,–,–,–,–,11.9,16.8,28.9,
CO[C@H]1CN(C)C(=O)c2cc(NC(=O)c3ccccc3F)ccc2OC[C@H](C)N(CC2CCOCC2)C[C@@H]1C,–,–,·,·,·,·,·,·,
CCN(CC)C(=O)CSc1nc(Cc2ccccc2)nc2ccccc12,–,–,–,–,–,24,21,–,GFP quench DR=–
CC1CCN(Cc2c(C(=O)N/N=C/c3cc(Br)ccc3O)nnn2-c2nonc2N)CC1,–,–,–,–,–,–,·,·,
CN1CCN(C(=O)C[C@@H]2CC[C@H]3[C@@H](COC[C@H](O)CN3C(=O)C3CCCC3)O2)CC1,–,–,·,·,·,·,·,·,
O=C(c1ccccc1)c1ccc(OCC(O)CN2CCN(S(=O)(=O)N3CCCCC3)CC2)cc1 (centres undefined),·,·,–,–,–,6.7,–,–,
Cc1noc(C)c1S(=O)(=O)Nc1ccc2c(c1)C(=O)N([C@H](C)CO)C[C@H](C)[C@@H](CN(C)Cc1ccncc1)OCCCC[C@H](C)O2,–,–,·,·,·,·,·,·,
CCn1ncc(Br)c1C(=O)Nc1ccc2c(c1)OCCO2,–,–,–,–,–,–,·,·,
Cc1nnc(N/N=C/c2ccc(Br)cc2)n1N,–,–,–,–,–,6.7,–,–,
OC[C@@H]1CN(Cc2ccc(-c3ccccc3)cc2)C[C@H](n2cnc3c(NCc4ccco4)ncnc32)O1,–,–,–,·,·,10.2,6.7,–,
